Results reported in ChEMBL document CHEMBL5653624 (Biochem Pharmacol, 2016).

Test: Cytotoxicity against HBE cells assessed as reduction in cell viability at 2 uM measured after 20 hrs by MTS assay
Type: toxicity, cell-based
Settings: human
Summary of the method: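 MTS viability assay. RAW 264.7 cells seeded at 25,000 cells/cm2; HBE and hASM cells at 70% confluency and serum-starved for 24 h. Exposure for 20 h with LPS/IFNγ stimulation. MTS reagent added for 1 h at 37 °C in the dark, absorbance read at 490 nm. LPS/IFNγ-stimulated cells without inhibitor set at 100%.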

With `Nc1cc(F)ccc1NC(=O)/C=C/c1cnn(C/C=C/c2ccccc2)c1` the Activity was “Non-Toxic”.
